Results: ChEMBL document CHEMBL4673374, “Synthesis of mitochondria-targeted coumarin-3-carboxamide fluorescent derivatives: Inhibiting mitochondrial TrxR2 and cell proliferation on breast cancer cells” (Bioorg Med Chem Lett, 2021)
The source made the active and inactive calls. The rule behind the calls is not given here.

Experiments:
MCF7 = assay: Cytotoxicity against human MCF7 cells after 48 hrs by MTT assay; type: functional, cell-based; details: MCF7, 48 h
In short: (§1)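 MTT viability read after 48 h exposure of three breast cancer lines and non-tumorigenic MCF-10A breast cells; IC50 reported as mean ± SD from at least three independent experiments. Butyl-TPP and tamoxifen run alongside as references. Sulforhodamine B assay used as a cross-check.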

MDA-MB-231 [1] = assay: Induction of apoptosis in human MDA-MB-231 cells assessed as early apoptotic cells at 2 uM incubated for 48 hrs by Annexin V-FITC/PI staining based flow cytometric analysis (reference value: 2.08 %); type: functional
SK-BR-3 = assay: Cytotoxicity against human SK-BR-3 cells after 48 hrs by MTT assay; type: functional, cell-based; details: SK-BR-3, 48 h; in short: as §1
MDA-MB-231 [2] = assay: Induction of mitochondrial membrane potential loss in human MDA-MB-231 cells assessed as TMRE high cells at 8 uM after 24 hrs by TMRE staining based flow cytometric analysis (reference value: 1.79%); type: functional
MDA-MB-231 [3] = assay: Induction of ROS generation in human MDA-MB-231 cells after 6 hrs by DCFH-DA staining based flow cytometric analysis; type: functional, cell-based
In short: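 MDA-MB-231 cells treated for 6 h, then intracellular ROS probed with DCFH-DA. Geometric mean fluorescence measured by flow cytometry. Mean ± SD, n = 3.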

MDA-MB-231 [4] = assay: Induction of mitochondrial membrane potential loss in human MDA-MB-231 cells after 24 hrs by TMRE staining based flow cytometric analysis; type: functional, cell-based; details: dose 2-8 µM
MDA-MB-231 [5] = assay: Induction of mitochondrial membrane potential loss in human MDA-MB-231 cells assessed as TMRE low/caspase low cells at 2 uM after 24 hrs by TMRE staining based flow cytometric analysis (reference value: 98.21%); type: functional
MDA-MB-231 [6] = assay: Induction of mitochondrial membrane potential loss in human MDA-MB-231 cells assessed as TMRE low/caspase low cells at 4 uM after 24 hrs by TMRE staining based flow cytometric analysis (reference value: 98.21%); type: functional
MDA-MB-231 [7] = assay: Induction of apoptosis in human MDA-MB-231 cells assessed as late apoptotic or necrotic cells at 2 uM incubated for 48 hrs by Annexin V-FITC/PI staining based flow cytometric analysis (reference value: 3.51 %); type: functional
MDA-MB-231 [8] = assay: Induction of mitochondrial membrane potential loss in human MDA-MB-231 cells assessed as TMRE high cells at 2 uM after 24 hrs by TMRE staining based flow cytometric analysis (reference value: 1.79%); type: functional
MDA-MB-231 [9] = assay: Induction of mitochondrial membrane potential loss in human MDA-MB-231 cells assessed as TMRE high cells at 4 uM after 24 hrs by TMRE staining based flow cytometric analysis (reference value: 1.79%); type: functional
MDA-MB-231 [10] = assay: Down regulation of TrxR expression in human MDA-MB-231 cells incubated for 48 hrs by Western blot analysis; type: functional, cell-based; details: dose 2-8 µM
In short: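 MDA-MB-231 cells exposed at 2, 4 and 8 μM for 48 h. TrxR2 protein detected by Western blot and quantified by gray-value scanning. Mean ± SD, n = 3.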

[11] = Stability of compound in methanol-water after 3 days by HPLC-MS analysis; type: physicochemical; details: 72 h; time 3 day
MDA-MB-231 [12] = assay: Induction of cell death in human MDA-MB-231 cells assessed as reduction in cell viability preincubated with CsA for 2 hrs followed by compound addition and measured after 48 hrs by MTT assay; type: functional, cell-based
In short: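 MDA-MB-231 cells pre-incubated 2 h with cyclosporin A (2 and 4 μM), then exposed to compound for 48 h. Viability read by MTT. Mean ± SD, n = 3.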

[13] = Drug localization in mitochondria of human MDA-MB-231 cells at 1 uM incubated for 30 mins in presence of CCCP by MTDR staining based laser confocal microscopic analysis; type: ADME; details: mda-mb-231, 0.5 h
MDA-MB-231 [14] = assay: Induction of cell death in human MDA-MB-231 cells assessed as reduction in cell viability at 2 to 8 uM preincubated with BSO for 24 hrs followed by compound addition and measured after 24 hrs MTT assay; type: functional; details: dose 2-8 µM
In short: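 MDA-MB-231 cells pretreated with buthionine sulfoximine (50 μM, 24 h) to deplete GSH, then exposed to test compound for a further 24 h. Viability read by MTT. Means ± SD, n = 3.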

MDA-MB-231 [15] = assay: Inhibition of TrxR activity in human MDA-MB-231 cell mitochondrial extracts at 10 uM incubated for 4 hrs; details: Mitochondria
In short: (§2)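 MDA-MB-231 cells treated with 10 μM compound for 4 h. Total-cell and mitochondrial extracts assayed for TrxR activity with a micro oxidized thioredoxin reductase kit. Mean ± SD, n = 3.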

[16] = Drug uptake in human MDA-MB-231 cells assessed as blue fluorescence at 8 uM measured after 0.5 to 1.5 hrs by flow cytometric analysis; type: ADME, cell-based; details: mda-mb-231, 8 µM, TDE = time-dependent effect, time 0.5-1.5 hrs
In short: (§3)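 Uptake read from native blue fluorescence (λex ~420, λem ~475 nm) by flow cytometry as geometric mean intensity. Dose series read after 2 h. Time course run at 8 μM over several durations. Mean ± SD, n = 3.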

MDA-MB-231 [17] = assay: Induction of apoptosis in human MDA-MB-231 cells assessed as late apoptotic or necrotic cells at 8 uM incubated for 48 hrs by Annexin V-FITC/PI staining based flow cytometric analysis (reference value: 3.51 %); type: functional
MDA-MB-231 [18] = assay: Induction of mitochondrial membrane potential loss in human MDA-MB-231 cells assessed as TMRE low/caspase low cells at 8 uM after 24 hrs by TMRE staining based flow cytometric analysis (reference value: 98.21%); type: functional
MDA-MB-231 [19] = assay: Induction of apoptosis in human MDA-MB-231 cells assessed as early apoptotic cells at 8 uM incubated for 48 hrs by Annexin V-FITC/PI staining based flow cytometric analysis (reference value: 2.08 %); type: functional
[20] = Drug localization in mitochondria of human MDA-MB-231 cells at 1 uM incubated for 30 mins by MTDR staining based laser confocal microscopic analysis; type: ADME; details: mda-mb-231, 0.5 h
MDA-MB-231 [21] = assay: Cytotoxicity against human MDA-MB-231 cells after 48 hrs by MTT assay; type: functional, cell-based; details: MDA-MB-231, 48 h; in short: as §1
[22] = Drug uptake in human MDA-MB-231 cells assessed as blue fluorescence after 2 hrs by flow cytometric analysis; type: ADME, cell-based; details: mda-mb-231, 2 h, dose 1-16 µM; in short: as §3
MDA-MB-231 [23] = assay: Induction of mitochondrial membrane depolarization in human MDA-MB-231 cells at 2 to 8 uM preincubated with BSO for 24 hrs followed by compound addition by flow cytometric analysis; type: functional; details: dose 2-8 µM
In short: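 MDA-MB-231 cells pretreated with 50 μM buthionine sulfoximine for 24 h to deplete GSH, then exposed to compound. Mitochondrial membrane potential determined by flow cytometry. Mean ± SD, n = 3.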

MCF-10A = assay: Cytotoxicity against human MCF-10A cells after 48 hrs by MTT assay; type: cell-based; in short: as §1
MDA-MB-231 [24] = assay: Inhibition of TrxR activity in human MDA-MB-231 cells at 10 uM incubated for 4 hrs; type: cell-based; in short: as §2
MDA-MB-231 [25] = assay: Induction of apoptosis in human MDA-MB-231 cells assessed as late apoptotic or necrotic cells at 4 uM incubated for 48 hrs by Annexin V-FITC/PI staining based flow cytometric analysis (reference value: 3.51 %); type: functional
MDA-MB-231 [26] = assay: Induction of apoptosis in human MDA-MB-231 cells assessed as early apoptotic cells at 4 uM incubated for 48 hrs by Annexin V-FITC/PI staining based flow cytometric analysis (reference value: 2.08 %); type: functional

CCN(CC)c1ccc2cc(C(=O)NCCCC[P+](c3ccccc3)(c3ccccc3)c3ccccc3)c(=O)oc2c1
IC50 (MCF7): 3.26 µM | Activity (MDA-MB-231 [1]): 1.2% | IC50 (SK-BR-3): 3.46 µM | Activity (MDA-MB-231 [2]): 39.37% | Activity (MDA-MB-231 [3]): Dose-dependent effect | Activity (MDA-MB-231 [4]): Dose-dependent effect | Activity (MDA-MB-231 [5]): 78.96% | Activity (MDA-MB-231 [6]): 70.55% | Activity (MDA-MB-231 [7]): 14.69% | Activity (MDA-MB-231 [8]): 21.04% | Activity (MDA-MB-231 [9]): 29.45% | Activity (MDA-MB-231 [10]): Active | Stabilty [11]: Stable | Activity (MDA-MB-231 [12]): inactive | Drug uptake [13]: Not Active | Activity (MDA-MB-231 [14]): 50% | inhibition (MDA-MB-231 [15]): Active | Drug uptake [16]: Tde | Activity (MDA-MB-231 [17]): 65.07% | Activity (MDA-MB-231 [18]): 60.63% | Activity (MDA-MB-231 [19]): 1.89% | Drug uptake [20]: Active | IC50 (MDA-MB-231 [21]): 3.03 µM | Drug uptake [22]: Dose-dependent effect | Activity (MDA-MB-231 [23]): 13% | IC50 (MCF-10A): 45.3 µM | inhibition (MDA-MB-231 [24]): Active | Activity (MDA-MB-231 [25]): 24.09% | Activity (MDA-MB-231 [26]): 6.47%

CCCC[P+](c1ccccc1)(c1ccccc1)c1ccccc1
IC50 (MCF7): 57.4 µM | IC50 (SK-BR-3): > 100 µM | IC50 (MDA-MB-231 [21]): > 100 µM | IC50 (MCF-10A): > 100 µM

CCCCNC(=O)c1cc2ccc(N(CC)CC)cc2oc1=O
IC50 (MCF7): > 100 µM | IC50 (SK-BR-3): > 100 µM | IC50 (MDA-MB-231 [21]): > 100 µM | IC50 (MCF-10A): > 100 µM

CCN(Cc1ccccc1)c1ccc2cc(C(=O)NCCCC[P+](c3ccccc3)(c3ccccc3)c3ccccc3)c(=O)oc2c1
IC50 (MCF7): 4.9 µM | IC50 (SK-BR-3): 2.73 µM | IC50 (MDA-MB-231 [21]): 3.73 µM | IC50 (MCF-10A): 15.1 µM

CC/C(=C(\c1ccccc1)c1ccc(OCCN(C)C)cc1)c1ccccc1 [TAMOXIFEN]
IC50 (MCF7): 15.2 µM | IC50 (MCF-10A): > 50 µM

CCN(CC)c1ccc2cc(C(=O)OCCCC[P+](c3ccccc3)(c3ccccc3)c3ccccc3)c(=O)oc2c1
IC50 (MCF7): 27.8 µM | IC50 (SK-BR-3): 30.9 µM | Stabilty [11]: Unstable | Drug uptake [16]: Tde | IC50 (MDA-MB-231 [21]): 29.4 µM | Drug uptake [22]: Dose-dependent effect | IC50 (MCF-10A): 83.7 µM
